In ChEMBL document CHEMBL2331119 (Bioorg Med Chem Lett, 2013):
Active and inactive are the calls of the source. The rule behind the calls is not given here.

Assays:
[1] = target: Sodium-dependent dopamine transporter (Homo sapiens, UniProt Q01959); experiment: Inhibition of [3H]dopamine uptake at human DAT expressed in COS7 cells after 3 mins by beta-counting; format: cell-based, COS-7
[2] = target: T1, Sodium-dependent serotonin transporter (Homo sapiens, UniProt P31645); format: cell-based, COS-7
Target sequence in this assay (P31645 whole entry): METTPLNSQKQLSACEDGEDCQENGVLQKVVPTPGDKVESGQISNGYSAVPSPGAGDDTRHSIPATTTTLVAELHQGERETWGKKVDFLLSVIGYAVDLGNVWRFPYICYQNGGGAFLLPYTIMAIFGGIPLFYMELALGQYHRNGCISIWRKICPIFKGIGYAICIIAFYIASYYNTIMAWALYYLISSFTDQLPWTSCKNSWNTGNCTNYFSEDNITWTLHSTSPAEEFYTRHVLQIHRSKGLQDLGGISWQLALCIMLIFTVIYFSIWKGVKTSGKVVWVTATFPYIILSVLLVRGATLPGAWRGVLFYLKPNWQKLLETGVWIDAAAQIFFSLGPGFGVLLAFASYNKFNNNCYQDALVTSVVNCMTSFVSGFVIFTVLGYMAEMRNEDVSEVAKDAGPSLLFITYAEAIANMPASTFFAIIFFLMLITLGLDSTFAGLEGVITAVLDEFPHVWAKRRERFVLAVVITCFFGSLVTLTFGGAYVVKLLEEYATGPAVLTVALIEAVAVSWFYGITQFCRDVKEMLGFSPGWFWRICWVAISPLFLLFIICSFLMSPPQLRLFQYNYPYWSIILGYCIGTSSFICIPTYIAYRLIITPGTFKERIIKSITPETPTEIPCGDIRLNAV

[3] = target: Sodium-dependent noradrenaline transporter (Homo sapiens, UniProt P23975); experiment: Inhibition of [3H]dopamine uptake at human NET expressed in COS7 cells after 5 mins by beta-counting; format: cell-based, COS-7
[4] = test system: COS-7; experiment: Ratio of Ki for human DAT expressed in COS7 cells to Ki for human SERT expressed in COS7 cells; format: cell-based
[5] = target: T1, Sodium-dependent serotonin transporter; experiment: Binding affinity to EGFP fused human SERT expressed in HEK293 cells after 1 hr by confocal microscopy; format: cell-based
Procedure, shortened: (§1)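 Live HEK293 cells stably expressing EGFP-hSERT were incubated 1 h at 37°C with 20 nM rhodamine-labeled ligand. […] Confocal microscopy scored red-channel fluorescence at the cell surface against EGFP (green) distribution. Images are representative of more than 3 individual experiments.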
Target sequence in this assay (P31645 whole entry, looked up): as the sequence (P31645 whole entry) above

[6] = test system: COS-7; experiment: Ratio of Ki for human NET expressed in COS7 cells to Ki for human SERT expressed in COS7 cells; format: cell-based
[7] = target: T1, Sodium-dependent serotonin transporter; experiment: Binding affinity to EGFP fused human SERT expressed in HEK293 cells after 1 hr by confocal microscopy in presence of 5-HT; format: cell-based; procedure, shortened: as §1
Target sequence in this assay (P31645 whole entry, looked up): as the sequence (P31645 whole entry) above

[8] = target: T1, Sodium-dependent serotonin transporter; experiment: Binding affinity to EGFP fused human SERT expressed in HEK293 cells after 1 hr by confocal microscopy in presence of paroxetine; format: cell-based; procedure, shortened: as §1
Target sequence in this assay (P31645 whole entry, looked up): as the sequence (P31645 whole entry) above

[9] = target: T1, Sodium-dependent serotonin transporter; experiment: Binding affinity to EGFP fused human SERT expressed in HEK293 cells after 1 hr by confocal microscopy in presence of S-citalopram; format: cell-based; procedure, shortened: as §1
Target sequence in this assay (P31645 whole entry, looked up): as the sequence (P31645 whole entry) above

Chain of Sodium-dependent noradrenaline transporter (P23975 whole entry): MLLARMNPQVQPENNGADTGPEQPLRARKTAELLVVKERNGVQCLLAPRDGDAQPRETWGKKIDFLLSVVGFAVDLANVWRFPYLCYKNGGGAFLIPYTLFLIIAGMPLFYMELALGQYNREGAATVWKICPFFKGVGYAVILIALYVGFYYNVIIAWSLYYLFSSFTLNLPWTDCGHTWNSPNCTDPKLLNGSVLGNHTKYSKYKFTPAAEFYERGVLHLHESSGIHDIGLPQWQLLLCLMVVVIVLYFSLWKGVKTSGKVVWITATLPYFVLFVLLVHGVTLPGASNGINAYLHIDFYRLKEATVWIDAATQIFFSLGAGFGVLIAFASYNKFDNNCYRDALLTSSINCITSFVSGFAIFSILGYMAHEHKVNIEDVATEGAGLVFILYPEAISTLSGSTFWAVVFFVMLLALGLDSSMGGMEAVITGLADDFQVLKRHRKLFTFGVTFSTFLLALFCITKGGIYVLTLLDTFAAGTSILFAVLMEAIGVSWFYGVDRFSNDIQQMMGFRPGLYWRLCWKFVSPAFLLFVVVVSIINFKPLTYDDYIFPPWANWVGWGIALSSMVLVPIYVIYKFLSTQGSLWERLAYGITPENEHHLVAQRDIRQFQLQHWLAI
Chain of Sodium-dependent dopamine transporter (Q01959 whole entry): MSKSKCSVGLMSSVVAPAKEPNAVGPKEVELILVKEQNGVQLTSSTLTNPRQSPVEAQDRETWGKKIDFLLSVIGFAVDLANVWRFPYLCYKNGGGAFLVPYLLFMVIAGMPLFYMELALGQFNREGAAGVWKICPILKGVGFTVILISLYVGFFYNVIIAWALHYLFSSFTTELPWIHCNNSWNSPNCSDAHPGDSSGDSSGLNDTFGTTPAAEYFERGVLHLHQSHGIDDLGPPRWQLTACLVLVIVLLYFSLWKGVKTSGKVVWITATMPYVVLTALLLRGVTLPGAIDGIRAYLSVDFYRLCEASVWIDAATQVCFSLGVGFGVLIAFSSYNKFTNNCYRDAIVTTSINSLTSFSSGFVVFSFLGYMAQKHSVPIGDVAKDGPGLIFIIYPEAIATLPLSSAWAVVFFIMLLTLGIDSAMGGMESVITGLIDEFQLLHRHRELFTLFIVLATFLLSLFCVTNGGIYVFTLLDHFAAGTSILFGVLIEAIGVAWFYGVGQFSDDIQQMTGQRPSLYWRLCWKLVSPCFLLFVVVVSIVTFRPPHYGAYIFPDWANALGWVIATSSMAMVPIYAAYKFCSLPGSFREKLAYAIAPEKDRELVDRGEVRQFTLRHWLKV

SMILES	Ki [1] [nM]	Ki [2] [nM]	Ki [3] [nM]	Ratio Ki [4]	Activity [5]	Ratio Ki [6]	Activity [7]	Activity [8]	Activity [9]
CCN(CC)c1ccc2c(-c3ccc(S(=O)(=O)NCCCCCC(=O)NCCN4[C@@H]5CC[C@@H]4[C@@H](C(=O)OC)[C@@H](c4ccc(Cl)c(Cl)c4)C5)cc3S(=O)(=O)[O-])c3ccc(=[N+](CC)CC)cc-3oc2c1	62	392	194	–	–	–	–	–	–
CCN(CC)c1ccc2c(-c3ccc(S(=O)(=O)NCCCCCC(=O)NCCC(=O)Nc4cccc(-c5ccc6c(c5)COC6(CCCN(C)C)c5ccc(F)cc5)c4)cc3S(=O)(=O)[O-])c3ccc(=[N+](CC)CC)cc-3oc2c1 (stereo not drawn)	10900	225	11800	50	Active	50	inactive	inactive	inactive
CN(C)CCCC1(c2ccc(F)cc2)OCc2cc(-c3cccc(N)c3)ccc21 (stereo not drawn)	–	390	–	–	–	–	–	–	–
